In ChEMBL document CHEMBL4823323, “Monocyclic Nitro-heteroaryl Nitrones with Dual Mechanism of Activation: Synthesis and Antileishmanial Activity” (ACS Med Chem Lett, 2021):
Activity calls are given as the source filed them. No cut-off for these calls is given here.

Assays:
Leishmania infantum [1] = experiment: Antileishmanial activity against Leishmania infantum MHOM/MA/67/ITMAP-263 promastigotes assessed as inhibition of parasite growth incubated for 72 hrs by resazurin dye based assay; type: functional, organism-based; conditions: MHOM/MA/67/ITMAP-263, 72 h
How it was run: (§1)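 Values are averages of three independent experiments run in triplicate ± standard error.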

[2] = Electrochemical behavior of the compound in aprotic medium assessed as redox potential using glassy carbon electrode by cyclic voltammetry analysis; type: physicochemical
Leishmania amazonensis [3] = experiment: Antileishmanial activity against Leishmania amazonensis MHOM/BR/77/LTB 0016 promastigotes assessed as inhibition of parasite growth incubated for 72 hrs by resazurin dye based assay; type: functional, organism-based; conditions: MHOM/BR/77/LTB 0016, 72 h; how it was run: as §1
[4] = Cytotoxicity against BALB/c mouse peritoneal macrophages assessed as reduction in cell viability incubated for 72 hrs by resazurin dye based fluorescence assay; set-up: species or system Peritoneal macrophage
How it was run: (§2)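 CC50 values are means of three independent experiments, each in triplicate, ± standard error; selectivity index taken as macrophage CC50 divided by intracellular amastigote EC50.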

Leishmania amazonensis [5] = experiment: Antileishmanial activity against intracellular Leishmania amazonensis MHOM/BR/77/LTB 0016 amastigotes infected in BALB/c mouse peritoneal macrophage assessed as reduced parasite growth incubated for 72 hrs by PANOTIC staining based assay; type: functional, organism-based; conditions: MHOM/BR/77/LTB 0016, Peritoneal macrophage; how it was run: as §1
Leishmania infantum [6] = experiment: Antileishmanial activity against intracellular Leishmania infantum MHOM/MA/67/ITMAP-263 amastigotes infected in BALB/c mouse peritoneal macrophage assessed as reduced parasite growth incubated for 72 hrs by PANOTIC staining based assay; type: functional, organism-based; conditions: MHOM/MA/67/ITMAP-263, Peritoneal macrophage; how it was run: as §1
[7] = (§3) Selectivity index, ratio of CC50 for cytotoxicity against BALB/c mouse peritoneal macrophages assessed as reduction in cell viability incubated for 72 hrs by resazurin dye based fluorescence assay to IC50 for antileishmanial activity against intracellular Leishmania amazonensis MHOM/BR/77/LTB 0016 amastigotes infected in BALB/c mouse peritoneal macrophage; type: toxicity; conditions: read-out: Selectivity Index; how it was run: as §2
[8] = as §3, with “infantum MHOM/MA/67/ITMAP-263” for “amazonensis MHOM/BR/77/LTB 0016”; type: toxicity; conditions: read-out: Selectivity Index; how it was run: as §2
Leishmania amazonensis [9] = experiment: Induction of ROS production in Leishmania amazonensis promastigotes measured by H2DCFDA probe based fluorescence analysis; type: functional; conditions: time hrs <=4
How it was run: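 L. amazonensis promastigotes exposed to compounds at concentrations based on the anti-promastigote EC50, with ROS followed kinetically over 4 h using H2DCFDA fluorescence; means ± SD, n=3.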

Leishmania donovani [10] = experiment: Antileishmanial activity against wild type Leishmania donovani promastigotes incubated for 72 hrs by resazurin dye based assay; type: functional, organism-based
How it was run: (§4)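 IC50 is the mean ± standard error of three independent experiments, each run in triplicate.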

Leishmania donovani [11] = experiment: Selectivity index, ratio of IC50 for antileishmanial activity against wild type Leishmania donovani promastigotes to IC50 for antileishmanial activity against Leishmania donovani LdBOB derived from MHOM/SD/62/1 S-CL2D promastigotes overexpressing NTR1; type: functional
Leishmania donovani [12] = experiment: Antileishmanial activity against Leishmania donovani LdBOB derived from MHOM/SD/62/1 S-CL2D promastigotes overexpressing NTR1 incubated for 72 hrs by resazurin dye based assay; type: functional, organism-based; how it was run: as §4
Leishmania donovani [13] = experiment: Selectivity index, ratio of IC50 for antileishmanial activity against wild type Leishmania donovani promastigotes to IC50 for antileishmanial activity against Leishmania donovani LdBOB derived from MHOM/SD/62/1 S-CL2D promastigotes overexpressing NTR2; type: functional
Peritoneal macrophage = experiment: Induction of ROS production in mouse peritoneal macrophages at EC50 concentration measured upto 4 hrs by H2DCFDA probe based fluorescence analysis; type: functional, cell-based; conditions: time hrs <=4
How it was run: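 Murine peritoneal macrophages incubated 4 h with 0.5×, 1× and 2× EC50 of compounds (concentrations taken from the anti-promastigote assay); ROS quantified with H2DCFDA; means ± SD, n=3.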

Leishmania donovani [14] = experiment: Antileishmanial activity against Leishmania donovani LdBOB derived from MHOM/SD/62/1 S-CL2D promastigotes overexpressing NTR2 incubated for 72 hrs by resazurin dye based assay; type: functional, organism-based; how it was run: as §4
[15] = Metabolic stability in human liver S9 fraction assessed as drug recovery at pH 7.4 in the presence of NADPH cofactor measured upto 60 mins by LC/MS/MS analysis; type: ADME, subcellular; conditions: s9, pH 7.4, 1 h
Leishmania infantum [16] = experiment: Antileishmanial activity in Leishmania infantum promastigotes intraperitoneally infected in BALB/c mouse assessed as reduced parasite load in spleen at 100 mg/kg, po twice a day followed by omeprazole administration 1 hr prior to test compound administration for 5 consecutive days relative to control; type: functional; set-up: scale not given: the % may be the effect or the level left; conditions: time 5 day
How it was run: (§5)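 BALB/c mice (n=5) infected intraperitoneally with 1 × 10^8 L. infantum promastigotes; treatment began seven days post-infection. Oral omeprazole 10mg given 1 h before each oral dose of test compound (25, 50, 100 mg/kg) every 12 h for five consecutive days. Controls received vehicle or miltefosine 22mg/kg twice daily. Spleen and liver parasite load estimated by limiting dilution.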

Leishmania infantum [17] = experiment: Antileishmanial activity in Leishmania infantum promastigotes intraperitoneally infected in BALB/c mouse assessed as reduced parasite load in liver at 25 to 100 mg/kg, po twice a day followed by omeprazole administration 1 hr prior to test compound administration for 5 consecutive days relative to control; type: functional; set-up: scale not given: the % may be the effect or the level left; conditions: dose 25-100 mg/kg, time 5 day; how it was run: as §5
[18] = Chemical stability of the compound assessed as degradation product at pH 7 measured after 240 mins; type: physicochemical; conditions: buffer, pH 7, 4 h
[19] = Chemical stability of the compound assessed as degradation product at pH 2 measured after 240 mins; type: physicochemical; conditions: buffer, pH 2, 4 h
[20] = Aqueous solubility of the compound at pH 7.4 measured after 24 hrs by UHPLC-HRMS analysis; type: physicochemical; conditions: buffer
Leishmania infantum [21] = experiment: Antileishmanial activity in Leishmania infantum promastigotes intraperitoneally infected in BALB/c mouse assessed as reduced parasite load in spleen at 50 mg/kg, po twice a day followed by omeprazole administration 1 hr prior to test compound administration for 5 consecutive days relative to control; type: functional; set-up: scale not given: the % may be the effect or the level left; conditions: time 5 day; how it was run: as §5
[22] = Stability in pooled mouse plasma at pH 7.4 assessed as parent compound remaining incubated for 240 mins by LC/MS/MS analysis; type: ADME, cell-free; conditions: pH 7.4, 4 h

Compound	IC50 (Leishmania infantum [1])	Activity [2]	IC50 (Leishmania amazonensis [3])	CC50 at 72 h [4]	IC50 (Leishmania amazonensis [5])	selectivity ratio at 72 h [7]	IC50 (Leishmania donovani [10])	Ratio IC50 (Leishmania donovani [11])	IC50 (Leishmania donovani [12])	Ratio IC50 (Leishmania donovani [13])	IC50 (Leishmania donovani [14])	also measured
O=Cc1ccc([N+](=O)[O-])cc1	> 100000 nM	-0.58 V	> 100000 nM									
CCCCCCCCCCCCCCCCOP(=O)([O-])OCC[N+](C)(C)C [MILTEFOSINE]	9810 nM		7010 nM	96500 nM	3400 nM	28						IC50 (Leishmania infantum [6]): 500 nM; selectivity ratio at 72 h [8]: 193
O=Cc1cccs1 [2-THIOPHENENECARBOXALDEHYDE]	> 100000 nM		> 100000 nM									
CC(C)(C)/[N+]([O-])=C/c1ccc([N+](=O)[O-])o1	360 nM	-0.67 V	1990 nM	108000 nM	2760 nM	39	870 nM	17	50 nM	21	40 nM	Activity (Leishmania amazonensis [9]): inactive; IC50 (Leishmania infantum [6]): 19 nM; Activity (Peritoneal macrophage): inactive; selectivity ratio at 72 h [8]: 5670
C/[N+]([O-])=C/c1cccs1	> 100000 nM		> 100000 nM	> 100000 nM								
C/[N+]([O-])=C/c1ccc([N+](=O)[O-])s1	3450 nM	-0.61 V	9720 nM	24200 nM	3810 nM	6	1120 nM	4.6	240 nM	4.5	250 nM	Activity (Leishmania amazonensis [9]): inactive; Activity (Peritoneal macrophage): inactive
C/[N+]([O-])=C/c1ccc([N+](=O)[O-])o1	880 nM	-0.62 V	9370 nM	49900 nM	1070 nM	47	1160 nM	38	30 nM	6.1	190 nM	Activity (Leishmania amazonensis [9]): inactive; Stabilty [15]: Stable; Activity (Leishmania infantum [16]): 95%; Activity (Leishmania infantum [17]): >75%; Drug degradation [18]: > 25%; Drug degradation [19]: 40%; solubility at 24 h [20]: > 10 µM; Activity (Leishmania infantum [21]): 76.6%; IC50 (Leishmania infantum [6]): 170 nM; Stabilty [22]: Stable; Activity (Peritoneal macrophage): inactive; selectivity ratio at 72 h [8]: 295
O=Cc1ccc([N+](=O)[O-])s1	1390 nM		5110 nM	6250 nM	> 11500 nM	< 0.5						
C/[N+]([O-])=C/c1ccco1	> 100000 nM		> 100000 nM	> 100000 nM								
C[C@]1(COc2ccc(N3CCC(Oc4ccc(OC(F)(F)F)cc4)CC3)cc2)Cn2cc([N+](=O)[O-])nc2O1 [DELAMANID]							1.5 nM			12.5	0.12 nM	
O=[N+]([O-])c1ccc(/C=[N+](\[O-])Cc2ccccc2)o1	220 nM		210 nM	31900 nM	2040 nM	15.6	990 nM	0.81	1220 nM	0.74	1330 nM	IC50 (Leishmania infantum [6]): 4490 nM; selectivity ratio at 72 h [8]: 5.7
O=Cc1ccc([N+](=O)[O-])o1	25700 nM	-0.38 V	25200 nM	27800 nM	> 57900 nM	< 0.5						
O=[N+]([O-])c1ccc(/C=[N+](\[O-])Cc2ccccc2)s1	1510 nM		1500 nM	18500 nM	5420 nM	3.4	410 nM	1.3	300 nM	0.53	760 nM	IC50 (Leishmania infantum [6]): 7180 nM; selectivity ratio at 72 h [8]: 2.6
C/[N+]([O-])=C\c1ccc([N+](=O)[O-])cc1	> 100000 nM	-0.68 V	> 100000 nM	> 100000 nM								
O=Cc1ccco1 [FURFURAL]	> 100000 nM		> 100000 nM									
CC(C)(C)/[N+]([O-])=C/c1ccc([N+](=O)[O-])s1	13300 nM	-0.64 V	11300 nM	29800 nM			4550 nM	17	270 nM	18	310 nM	Activity (Leishmania amazonensis [9]): inactive; Activity (Peritoneal macrophage): inactive
CC1CS(=O)(=O)CCN1/N=C/c1ccc([N+](=O)[O-])o1 (configuration not stated) [NIFURTIMOX]							1890 nM	17	110 nM			
